HSF1 activator: increases HSF-1 driven luciferase reporter signal; NIH3T3-HGL HSF-1 luciferase reporter, MG132, 8 h; 100% = twice DMSO control signal; activation, % at 9 µM; hit rate 1.7% among 300,000; AID 504408;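 active = mean replicate activation of at least 50% with a set share of replicates each reaching 50%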
HSF1 inhib: HSF1 inhibition; activity change, negative = inhibition, % at 7.5 µM (by protocol); NIH3T3-HGL HSE-luciferase, MG132-induced, luminescence 8 h; hits give low values; AID 2098; hit rate 0.77% among 300,000;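 active = more than half of replicate wells show activity change below -50%, luminescence cut by over half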;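 also: luciferase reports HSF-1 transcriptional activity via heat shock element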
HSP90 inh: HSP90 refolding inhibition in rabbit reticulocyte lysate; hit rate 0.91% among 290,000; AID 1789; luciferase refolding luminescence, 3 h; inhibition, % at 5.6 µM;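 active = inhibition above the screen-wide mean plus 3 SD, computed separately per campaign, cut at about 16% in these data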;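 also: inhibitors lower the luminescence because luciferase stays unfolded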
Hep lipid drop: modulators of hepatic lipid droplet formation | AML12 mouse hepatocytes, oleate lipid droplets, BODIPY imaging | inhibition, % at 6.5 µM | hit rate 0.4% among 240,000 | AID 1656;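 active = lipid droplet intensity inhibited by at least 50%, with more than 500 cells counted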
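Technique: fluorescence imaging, 20x objective, two fields per well / Assay system: AML12 hepatocytes (mouse) / Measure: % inhibition of lipid droplet signal / Doses: 6.5 µM single-point dosing / Incubation: overnight exposure / Reagent: 100 µM oleic acid challenge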
HCV NS3 hel inh: blocks Hepatitis C virus NS3 helicase unwinding; NS3 helicase DNA unwinding, Cy5 molecular beacon fluorescence; AID 1800; hit rate 0.56% among 290,000; inhibition, % at 10.9 µM;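 active = inhibition above the mean of all tested compounds plus 3 SD, set per campaign, cut at about 35% in these data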
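System: HCV NS3 helicase fragment; control set: DMSO and thioflavine S; technique: Cy5 fluorescence at 0 and 60 min, beacon hairpin quenching; reagent: beacon DNA duplex substrate plus ATP; replicates: singlicate; schedule: 1 h reaction at 25 °C, ATP-initiated; medium: MOPS buffer pH 6.5 with MgCl2, DTT, Tween20, BSA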
Hits are given with their value; 0 = inactive; - = not tested or not shown. An excerpt weighted towards active compounds, which were near 3.8% of everything screened.

SMILES	HSF1 activator	HSF1 inhib	HSP90 inh	Hep lipid drop	HCV NS3 hel inh
CC(=O)c1ccc(NC(=O)CCC(=O)OCC(F)(F)C(F)F)cc1	0	0	17	-	0
Cn1cnc([N+](=O)[O-])c1Sc1nc2ccccc2[nH]1	0	0	0	0	0
OCCCCCN=c1cc(-c2ccccc2)oc2ccc(Cl)cc12	98	0	0	-	0
CCOC(=O)c1c(NC(=O)CC)sc(C(=O)N2CCCCC2)c1C	-	-	0	0	0
COc1ccc(C2N(C(=O)CN3CCCC3)CCCN2S(=O)(=O)c2ccccc2)cc1 (stereo not drawn)	105	0	0	0	0
CCNC(=S)Nc1cc(OC)c(NC(=O)c2ccco2)cc1OC	0	0	0	0	0
Nc1ccc(N=Nc2ccccc2)c2cccnc12	82	0	0	0	0
CCOC(=O)C(=Cc1ccc(-c2ccsc2C(=O)OC)o1)C(=O)OCC	90	0	0	-	0
Cc1ccc(NC(=O)c2sc3nc4c(c(-c5ccco5)c3c2N)CCC4)cc1	0	0	0	-	0
N#Cc1ccc(C(=O)Nc2cc(C3CC3)nn2-c2ccccc2)cc1	0	0	-	-	-
c1ccc(-c2nc3ccccc3nc2N2CCOCC2)cc1	0	0	0	-	0
Cc1cc2nc(N3C(=O)CNC3=S)sc2cc1C	0	0	0	0	0
Cc1ccc(N(C(=O)c2csnn2)C(C(=O)NC2CCCCC2)c2ccncc2)c(C)c1 (stereo not drawn)	0	0	0	0	0
COc1ccc(C(=O)N/N=C/c2ccccc2OC(=O)c2ccccc2)cc1	0	0	0	0	0
Fc1ccc(NC(=S)Nc2cccc3cnccc23)cc1	0	0	0	0	0
COc1cc(/C=C(/C#N)C(=O)c2c(C)[nH]c3ccccc23)ccc1OCC#N	68	0	0	0	0
O=C(/C=C/c1ccccc1)c1ccccc1	0	0	0	0	0
CCCc1cc(=O)[nH]c(SCC(=O)c2ccc3c(c2)NC(=O)CO3)n1	0	0	0	0	0
Cc1ccc(NC(=S)Nc2cccc3ccccc23)cc1	0	-80	0	0	0
COc1cccc(CN(C)C(=O)c2ccc(COc3ccc(Cl)cc3)cc2)c1OC	55	0	0	-	0
C=CCNc1nc(N)c([N+](=O)[O-])c(Nc2ccccc2OC)n1	0	0	0	0	0
CNc1c(N)c(=O)oc2ccccc12	0	0	0	0	0
O=C(O)CCC(=O)NCCn1c(-c2ccccc2)csc1=Nc1ccccc1	69	0	0	-	0
CC[C@@H](C)[C@H](NC(=O)OC(C)(C)C)c1nnc(S(=O)(=O)Cc2cc(C)ccc2C)o1	0	-66	0	-	0
CSc1ncccc1C(=O)OCC(=O)c1ccccc1Br	54.0	0	0	0	0
